ChEMBL document CHEMBL2429794, “Tuning the antibacterial activity of amphiphilic neamine derivatives and comparison to paromamine homologues” (J Med Chem, 2013)
Converted amounts (≈) assume the structure as drawn.

Tests used:
[1] = Cytotoxicity against murine J774 cells assessed as cell viability at 10 uM after 24 hrs by MTT assay relative to control; assay type: cell-based; conditions: mouse, read-out: Activity
How it was run: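 Murine J774 macrophages were exposed for 24 h to compounds at 10 μM, then incubated 1 h with 0.2 mg/mL MTT. Viability was read from mitochondrial reduction of MTT to purple formazan, expressed as percent viability, and averaged over three experiments.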

Escherichia coli [2] = experiment: Antibacterial activity against Escherichia coli L58058.1 expressing ANT2''-1A after 24 hrs by geometric microdilution method; assay type: functional; conditions: L58058.1, 24 h
Escherichia coli [3] = experiment: Antibacterial activity against Escherichia coli PAZ505H8101 expressing AAC6'-1B after 24 hrs by geometric microdilution method; assay type: functional; conditions: PAZ505H8101, 24 h
Klebsiella pneumoniae = experiment: Antibacterial activity against Klebsiella pneumoniae ATCC 700603 after 24 hrs by geometric microdilution method; assay type: functional; conditions: ATCC 700603, 24 h
Pseudomonas aeruginosa [4] = experiment: Antibacterial activity against Pseudomonas aeruginosa PA22 (PT629) expressing MexXY after 24 hrs by geometric microdilution method; assay type: functional
Pseudomonas aeruginosa [5] = experiment: Antibacterial activity against Pseudomonas aeruginosa F03 expressing AAC6'-2A after 24 hrs by geometric microdilution method; assay type: functional; conditions: F03, 24 h
Pseudomonas aeruginosa [6] = experiment: Antibacterial activity against Pseudomonas aeruginosa ATCC 27853 after 24 hrs by geometric microdilution method; assay type: functional; conditions: ATCC 27853, 24 h
Acinetobacter lwoffii [7] = experiment: Antibacterial activity against Acinetobacter lwoffii AI.88-483 expressing APH3'-6A after 24 hrs by geometric microdilution method; assay type: functional; conditions: AI.88-483, 24 h
Acinetobacter lwoffii [8] = experiment: Antibacterial activity against Acinetobacter lwoffii ATCC 17925 after 24 hrs by geometric microdilution method; assay type: functional; conditions: ATCC 17925, 24 h
Staphylococcus aureus [9] = experiment: Antibacterial activity against vancomycin-resistant Staphylococcus aureus VRS2 after 24 hrs by geometric microdilution method; assay type: functional; conditions: VRS2, 24 h
How it was run: (§1)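 Broth cultures were incubated in plates at 37 °C, and growth was read as absorbance at 650 nm after 1, 4, 7 and 24 h. Ampicillin (16 mg/L) was the positive control and DMSO the negative control. Each MIC (μg/mL) is the average of at least three determinations.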

Staphylococcus aureus [10] = experiment: Antibacterial activity against healthcare-acquired methicillin-resistant Staphylococcus aureus ATCC 33592 after 24 hrs by geometric microdilution method; assay type: functional; conditions: ATCC 33592, 24 h; how it was run: as §1
Staphylococcus aureus [11] = experiment: Antibacterial activity against Staphylococcus aureus expressing aminoglycoside-[…] after 24 hrs by geometric microdilution method; assay type: functional; how it was run: as §1
Staphylococcus aureus [12] = experiment: Antibacterial activity against Staphylococcus aureus expressing aminoglycoside-3'-O-phosphoryltransferase after 24 hrs by geometric microdilution method; assay type: functional; how it was run: as §1
Staphylococcus aureus [13] = experiment: Antibacterial activity against Staphylococcus aureus expressing aminoglycoside-6'-N-acetyltransferase/2''-O-phosphoryltransferase after 24 hrs by geometric microdilution method; assay type: functional; how it was run: as §1
Staphylococcus aureus [14] = experiment: Antibacterial activity against 14- and 15-membered macrolide-resistant Staphylococcus aureus expressing MsrA efflux pump after 24 hrs by geometric microdilution method; assay type: functional; how it was run: as §1
Staphylococcus aureus [15] = experiment: Antibacterial activity against fluoroquinolone-resistant Staphylococcus aureus 1199B expressing NorA efflux pump after 24 hrs by geometric microdilution method; assay type: functional; how it was run: as §1
Escherichia coli [16] = experiment: microbe, parasite or virus in culture; conditions: ATCC 25922, 24 h
Staphylococcus aureus [17] = experiment: microbe, parasite or virus in culture; conditions: ATCC 25923, 24 h

SMILES | viability at 24 h, 10 µM [1] [%] | MIC (Escherichia coli [2]) [µg/mL] | MIC (Escherichia coli [3]) [µg/mL] | MIC (Klebsiella pneumoniae) [µg/mL] | MIC (Pseudomonas aeruginosa [4]) [µg/mL] | MIC (Pseudomonas aeruginosa [5]) [µg/mL] | MIC (Pseudomonas aeruginosa [6]) [µg/mL] | MIC (Acinetobacter lwoffii [7]) [µg/mL] | MIC (Acinetobacter lwoffii [8]) [µg/mL] | MIC (Staphylococcus aureus [9]) [µg/mL] | MIC (Staphylococcus aureus [10]) [µg/mL] | MIC (Staphylococcus aureus [11]) [µg/mL] | MIC (Staphylococcus aureus [12]) [µg/mL] | MIC (Staphylococcus aureus [13]) [µg/mL] | MIC (Staphylococcus aureus [14]) [µg/mL] | MIC (Staphylococcus aureus [15]) [µg/mL] | MIC (Escherichia coli [16]) [µg/mL] | MIC (Staphylococcus aureus [17]) [µg/mL]
CCCCCCO[C@@H]1[C@@H](N)[C@@H](O[C@H]2[C@H](O)[C@@H](OCCCCCC)[C@H](N)C[C@@H]2N)O[C@H](CN)[C@H]1OCCCCCC | 40 | 4 (≈ 6.96 µM) | 4 (≈ 6.96 µM) | 8 (≈ 13.9 µM) | 8 (≈ 13.9 µM) | 8 (≈ 13.9 µM) | 8 (≈ 13.9 µM) | 64 (≈ 111 µM) | 4 (≈ 6.96 µM) | 4 (≈ 6.96 µM) | 4 (≈ 6.96 µM) | 8 (≈ 13.9 µM) | 4 (≈ 6.96 µM) | 8 (≈ 13.9 µM) | 8 (≈ 13.9 µM) | 4 (≈ 6.96 µM) | 4 (≈ 6.96 µM) | 4 (≈ 6.96 µM)
N[C@H]1[C@@H](O[C@H]2[C@H](O)[C@@H](OCc3ccc4ccccc4c3)[C@H](N)C[C@@H]2N)O[C@H](CO)[C@@H](O)[C@@H]1OCc1ccc2ccccc2c1 |  | 64 (≈ 106 µM) | 64 (≈ 106 µM) | > 128 | 128 (≈ 212 µM) | 64 (≈ 106 µM) | 128 (≈ 212 µM) | > 128 | 64 (≈ 106 µM) | 16 (≈ 26.5 µM) | 16 (≈ 26.5 µM) | 16 (≈ 26.5 µM) | 16 (≈ 26.5 µM) | 32 (≈ 53 µM) | 32 (≈ 53 µM) | 32 (≈ 53 µM) | 128 (≈ 212 µM) | 8 (≈ 13.3 µM)
NC[C@H]1O[C@H](O[C@H]2[C@H](O)[C@@H](O)[C@H](N)C[C@@H]2N)[C@H](N)[C@@H](O)[C@@H]1O [NEAMINE] |  | 32 (≈ 99.3 µM) | > 128 | 32 (≈ 99.3 µM) | > 128 | > 128 | > 128 | > 128 | 2 (≈ 6.2 µM) | ≥ 128 | > 128 | > 128 | > 128 | 16 (≈ 49.6 µM) | 16 (≈ 49.6 µM) | 32 (≈ 99.3 µM) | 32 (≈ 99.3 µM) | 32 (≈ 99.3 µM)
NC[C@H]1O[C@H](O[C@H]2[C@H](O)[C@@H](OCc3cccc4ccccc34)[C@H](N)C[C@@H]2N)[C@H](N)[C@@H](OCc2cccc3ccccc23)[C@@H]1O |  | 32 (≈ 53.1 µM) | 16 (≈ 26.5 µM) | > 128 | > 128 | 64 (≈ 106 µM) | 32 (≈ 53.1 µM) | > 128 | 16 (≈ 26.5 µM) | 8 (≈ 13.3 µM) | 8 (≈ 13.3 µM) | 16 (≈ 26.5 µM) | 8 (≈ 13.3 µM) | 32 (≈ 53.1 µM) | 16 (≈ 26.5 µM) | 16 (≈ 26.5 µM) | 32 (≈ 53.1 µM) | 8 (≈ 13.3 µM)
NC[C@H]1O[C@H](O[C@H]2[C@H](O)[C@@H](OCCCCCCc3ccc4ccccc4c3)[C@H](N)C[C@@H]2N)[C@H](N)[C@@H](OCCCCCCc2ccc3ccccc3c2)[C@@H]1O | < 50 | 128 (≈ 172 µM) | 64 (≈ 86.1 µM) |  | 64 (≈ 86.1 µM) | 64 (≈ 86.1 µM) | 32 (≈ 43.1 µM) |  |  | > 128 | > 128 | > 128 | 64 (≈ 86.1 µM) | 128 (≈ 172 µM) |  | > 128 | 128 (≈ 172 µM) | 64 (≈ 86.1 µM)
